Test results: ChEMBL document CHEMBL1123966, “Ring-substituted [1,2-bis(4-hydroxyphenyl)ethylenediamine]dichloroplatinum (II) complexes: compounds with a selective effect on the hormone-dependent mammary carcinoma” (1988)
Values joined by “and” are separate entries in the source; they are usually repeats but may differ in a detail not shown here. Equal entries are not always repeated.

Tests used:
[1] = Median tumor weight of MXT ER+ determined at the end of 6 week therapy at a dose of 5.3 mg/kg (1.4*10e-5 M/kg); format: functional, Mus musculus
Summary of the method: (§1)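 MXT mammary carcinoma (hormone-dependent, ER+) in BDF1 mice. Doses given in olive oil, sc, three times a week, for 6 weeks. Median tumor weight was measured at the end of therapy and expressed as T/C %. Significance was by the Wilcoxon-Mann-Whitney U test.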

[2] = Cell growth inhibition of MXT-ER+ breast cancer cells at a dose of 0.6 mg/kg (1.5*10e-6 M/kg); format: functional, organism-based; set-up: dose 0.6 mg/kg; details: Mus musculus, Cancer cell lines; summary of the method: as §1
[3] = Cell growth inhibition of MXT-ER+ breast cancer cells at a dose of 5.3 mg/kg ([…]); format: functional, organism-based; set-up: dose 5.3 mg/kg; details: Mus musculus, Cancer cell lines; summary of the method: as §1
[4] = Median tumor weight of MXT ER+ (mammary carcinoma) determined at the end of 6 week therapy at a dose of 0.6 mg/kg (1.5*10e-6 M/kg); format: functional, Mus musculus; summary of the method: as §1
[5] = Median tumor weight of MXT ER+ determined at the end of 6 week therapy at a dose of 0.6 mg/kg (1.5*10e-6 M/kg); format: functional, Mus musculus; summary of the method: as §1
Mus musculus [6] = organism: Mus musculus; experiment: (§2) Uterotrophic effect in BDF1 mouse measured as([weight of uterus (mg)/body weight (g)] *100); format: functional
Summary of the method: (§3)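 Female BDF1 mice carrying MXT ER+ mammary carcinoma were dosed in olive oil, sc, three times a week, for 6 weeks. At the end of therapy, uterotropic effect = [uterus dry weight (mg)/body weight (g)] × 100, given as mean ± SD and as T/C % versus control. Significance was by the U test.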

Mus musculus [7] = experiment: Uterotrophic effect in BDF1 mouse at a dose of 0.6 mg/kg (1.5*10e-6 M/kg); format: functional, Uterus; summary of the method: as §3
Mus musculus [8] = experiment: Uterotrophic effect in BDF1 mouse at a dose of 1.8 mg/kg (4.6 *10e-6 M/kg); format: functional, Uterus; summary of the method: as §3
Rattus norvegicus [9] = organism: Rattus norvegicus; experiment: Percent change of tumor area at 28 day of therapy at a dose of 1.9 mg in DMBA - induced hormone dependent mammary carcinoma in rat; format: functional
Summary of the method: (§4)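 DMBA-induced, hormone-dependent mammary carcinoma in Sprague-Dawley rats. Dose is per kg body weight per day, given three times a week, sc, as suspension or solution in polyethylene glycol 400/H2O 1:1, for 4 weeks. Tumors were counted at start (B) and as new tumors (NT). Outcomes were scored as % complete remission (not palpable), partial remission, no change and progression, with % change in tumor area.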

Rattus norvegicus [10] = organism: Rattus norvegicus; experiment: Percent change of in body weight at 7 day of therapy at a dose of 1.9 mg in DMBA - induced hormone dependent mammary carcinoma in rat; format: functional
Rattus norvegicus [11] = organism: Rattus norvegicus; experiment: No. of tumors at the beginning of the test at dose of 1.9 in DMBA - induced, hormone dependent mammary carcinoma in 8 rat; format: functional; summary of the method: as §4
Rattus norvegicus [12] = organism: Rattus norvegicus; experiment: No. of tumors occurring at a dose of 1.9 mg in DMBA - induced hormone dependent mammary carcinoma in rat; format: functional; summary of the method: as §4
Rattus norvegicus [13] = organism: Rattus norvegicus; experiment: Percent of tumors with no change at a dose of 1.9 mg in DMBA - induced hormone dependent mammary carcinoma in rat; format: functional; summary of the method: as §4
Rattus norvegicus [14] = organism: Rattus norvegicus; experiment: Percent of tumors with partial remission at a dose of 1.9 mg in DMBA - induced, hormone dependent mammary carcinoma in rat; format: functional; summary of the method: as §4
Rattus norvegicus [15] = organism: Rattus norvegicus; experiment: Percent of tumors with progression at a dose of 1.9 mg in DMBA - induced hormone dependent mammary carcinoma in rat; format: functional; summary of the method: as §4
Rattus norvegicus [16] = organism: Rattus norvegicus; experiment: Percent of tumors with complete remission at a dose of 1.9 mg in DMBA - induced, hormone dependent mammary carcinoma in rat; format: functional; summary of the method: as §4
[17] = Cell growth inhibition of MXT-ER+ breast cancer cells at a dose of 1.8 mg/kg (4.6 *10e-6 M/kg); format: functional, organism-based; set-up: dose 1.8 mg/kg; details: Mus musculus, Cancer cell lines; summary of the method: as §1
[18] = Cell growth inhibition of MXT-ER+ breast cancer cells at a dose of 8 mg; format: functional; details: Mus musculus; Cancer cell lines
Summary of the method: (§5)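 Hormone-dependent MXT mammary carcinoma (ER+) model. Equimolar doses (2 × 10⁻⁵ M/kg) were given sc three times weekly (Mon, Wed, Fri) as a solution or suspension in polyethylene glycol 400/H₂O (1:1); some agents were given in olive oil. Median tumor weight was taken at the end of 6 weeks of therapy and given as T/C %. Significance was tested by the Wilcoxon-Mann-Whitney U test.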

Mus musculus [19] = organism: Mus musculus; experiment: Median tumor weight of MXT ER+ (mammary carcinoma) determined at the end of 6 week therapy at a dose of 8 mg; format: functional
Summary of the method: (§6)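 BDF1 mice with hormone-dependent MXT mammary carcinoma (ER+). Equimolar dosing at 2 × 10⁻⁵ M/kg, given sc in olive oil three times a week (Mon/Wed/Fri) for 6 weeks. Median tumor weight was taken at the end of therapy and compared with controls by the Wilcoxon–Mann–Whitney U test.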

Mus musculus [20] = organism: Mus musculus; experiment: Uterotrophic effect in BDF1 mouse at a dose of 8 mg; format: functional, Uterus
Summary of the method: (§7)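 Uterus of BDF1 mice in the MXT ER+ study. Equimolar dosing at 2 × 10⁻⁵ M/kg, sc in olive oil three times a week (Mon/Wed/Fri). Uterine response = [uterus dry weight (mg)/body weight (g)] × 100, determined at the end of the 6-week therapy; U test.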

MCF7S [21] = experiment: Cell growth inhibition in hormone dependent MCF 7 breast cancer cells; format: functional, cell-based; details: Homo sapiens
MCF7S [22] = experiment: Incorporation of [3H]- thymidine in hormone dependent MCF-7 breast cancer cells; format: functional, cell-based; details: Homo sapiens
MDA-MB-231 [23] = experiment: Incorporation of [3H]- thymidine into hormone independent MDA-MB-231 breast cancer cells; format: functional, cell-based; details: Homo sapiens
MDA-MB-231 [24] = experiment: Cell growth inhibition in hormone independent MDA-MB-231 breast cancer cells; format: functional, cell-based; details: Homo sapiens
MDA-MB-231 [25] = experiment: Incorporation of [3H]- thymidine in hormone independent MDA-MB-231 breast cancer cells; format: functional, cell-based; details: Homo sapiens
Mus musculus [26] = experiment: Median tumor weight of MXT ER+ determined at the end of 6 week therapy at a dose of 4.2 mg/kg (1.4*10^-5 M/kg); format: functional, organism-based; set-up: dose 4.2 mg/kg
Summary of the method: (§8)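 BDF1 mice bearing MXT mammary carcinoma. Dosing sc in water once per week over a 6-week therapy. Median tumor weight and uterine index ([uterus dry weight (mg)/body weight (g)] × 100) were read at the end of therapy; U test (Wilcoxon, Mann, Whitney).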

Mus musculus [27] = experiment: Median tumor weight of MXT ER+ determined at the end of 6 week therapy ata dose of 2 mg/kg; format: functional, organism-based; set-up: dose 2 mg/kg; summary of the method: as §6
[28] = Cell growth inhibition of MXT-ER+ breast cancer cells at a dose of 1.4 mg/kg (4.6*10e-6M/kg); format: functional, organism-based; set-up: dose 1.4 mg/kg; details: Mus musculus, Cancer cell lines
Summary of the method: (§9)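 Hormone-dependent MXT mammary carcinoma in BDF₁ mice. Dosing was sc in water as vehicle: 1.4 mg/kg three times a week, and 4.2 mg/kg once per week. Median tumor weight was taken after 6 weeks of therapy and expressed as T/C %. Significance was tested by the Wilcoxon-Mann-Whitney U test.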

[29] = Cell growth inhibition of MXT-ER+ breast cancer cells at a dose of 4.2 mg/kg (1.4*10^-5 M/kg); format: functional, organism-based; set-up: dose 4.2 mg/kg; details: Mus musculus, Cancer cell lines; summary of the method: as §9
[30] = Cell growth inhibition of MXT-ER+ breast cancer cells ata dose of 2 mg/kg; format: functional, organism-based; set-up: dose 2 mg/kg; details: Mus musculus; Cancer cell lines; summary of the method: as §5
Mus musculus [31] = experiment: Median tumor weight MXT ER+ determined at the end of 6 week therapy at a dose of 1.4 mg/kg (4.6*10e-6M/kg); format: functional, organism-based; set-up: dose 1.4 mg/kg; summary of the method: as §9
[32] = Cell growth inhibition of MXT-ER- breast cancer cells ata dose of 2 mg/kg; format: functional, organism-based; set-up: dose 2 mg/kg; details: Mus musculus; Cancer cell lines
Summary of the method: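 Hormone-independent MXT mammary carcinoma (ER−) in mice. Equimolar doses (2 × 10⁻⁵ M/kg) were given sc three times a week (Mon, Wed, Fri) in polyethylene glycol 400/H₂O (1:1), or in olive oil for some agents. Median tumor area was measured at the end of a 2-week therapy and expressed as T/C %.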

Mus musculus [33] = experiment: Uterotrophic effect in BDF1 mouse at a dose of 1.4 mg/kg (4.6*10e-6M/kg); format: functional, organism-based; set-up: dose 1.4 mg/kg; details: Uterus
Summary of the method: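 BDF1 mice bearing MXT mammary carcinoma. Dosing sc in water three times a week for 6 weeks. Uterine index = [uterus dry weight (mg)/body weight (g)] × 100 (± SD), read at the end of therapy; U test.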

Mus musculus [34] = experiment: Uterotrophic effect in BDF1 mouse at a dose of 4.2 mg/kg (1.4*10^-5 M/kg); format: functional, organism-based; set-up: dose 4.2 mg/kg; details: Uterus; summary of the method: as §8
Mus musculus [35] = experiment: Uterotrophic effect in BDF1 mouse ata dose of 2 mg/kg; format: functional, organism-based; set-up: dose 2 mg/kg; details: Uterus; summary of the method: as §7
Mus musculus [36] = organism: Mus musculus; experiment: as §2; format: functional, organism-based

Compound: NC(c1c(Cl)cc(O)cc1Cl)C(N)c1c(Cl)cc(O)cc1Cl (stereo unspecified)
- Med tumor weight [1]: 61 mg
- T/C [2]: < 18%
- T/C [3]: < 12%
- Med tumor weight [4]: 91.5 mg
- Med tumor weight [5]: 62.5 mg
- Effect (Mus musculus [6]): 134 and 201
- T/C (Mus musculus [7]): <158%
- T/C (Mus musculus [8]): 239%
- Change (Rattus norvegicus [9]): 154%
- Change (Rattus norvegicus [10]): -1.5%
- No. of tumors (Rattus norvegicus [11]): 26
- No. of tumors (Rattus norvegicus [12]): 3
- Tumors (Rattus norvegicus [13]): 7%
- Tumors (Rattus norvegicus [14]): 4%
- Tumors (Rattus norvegicus [15]): 78%
- Tumors (Rattus norvegicus [16]): 11%
- T/C [17]: < 12%

Compound: CC/C(=C(\c1ccccc1)c1ccc(OCCN(C)C)cc1)c1ccccc1 [TAMOXIFEN]
- T/C [18]: 3%
- Med tumor weight (Mus musculus [19]): 16 mg
- Effect (Mus musculus [6]): 72.3
- T/C (Mus musculus [20]): 80%

Compound: CISPLATIN
- ED50 (MCF7S [21]): 440 nM
- T/C (MCF7S [21]): 11%
- ED50 (MCF7S [22]): 110 nM
- T/C (MCF7S [22]): 1%
- ED50 (MDA-MB-231 [23]): 320 nM
- ED50 (MDA-MB-231 [24]): 240 nM
- T/C (MDA-MB-231 [24]): 26%
- T/C (MDA-MB-231 [25]): 17%
- Med tumor weight (Mus musculus [26]): 222 mg
- Med tumor weight (Mus musculus [27]): 15 mg
- T/C [28]: 3%
- T/C [29]: 44%
- T/C [30]: 3%
- Med tumor weight (Mus musculus [31]): 15 mg
- T/C [32]: 15%
- Effect (Mus musculus [6]): 95
- T/C (Mus musculus [33]): 114%
- T/C (Mus musculus [34]): 118%
- T/C (Mus musculus [35]): 114%
- Utreotropic effect (Mus musculus [36]): 96 and 100
